This excerpt belongs to a sample that is enriched for hits.
CHOP inhibitor = blocks CHOP induction under ER stress; CHO-K1 CHOP-promoter luciferase, tunicamycin-induced, 15-18 h; inhibition, % at 10 µM; 220,000 compounds, 3.8% hits;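 active = compounds that reduced the stress-induced luciferase reporter signal by more than about 70% of percent inhibition, limit read from the data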;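 note: 0% = tunicamycin plus vehicle and 100% = wells without tunicamycin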
XBP1 UPR activ = activators of adaptive arm of unfolded protein response (XBP1) | CHO-XBP1 luciferase reporter, IRE1-XBP1 UPR activation, luminescence; percent of tunicamycin response, DMSO as zero | activation, % at 20 µM | 330,000 compounds, 0.33% hits;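 active = versus positive control, 20 µM dose yields 30% or more activation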;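 note: 100% = tunicamycin at 10 µg/mL and 0% = DMSO only wells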
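Test system: CHO-XBP1 luciferase reporter cells | Buffer or medium: Serum-containing F12 medium, 10% FBS | Schedule: 6 h compound exposure at 37 °C, 5% CO2 | Detection: Steady-Glo luciferase glow luminescence, 10 min after reagent addition | Read-out basis: Activation, % of tunicamycin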
V-ATPase pH = regulators of yeast V-ATPase proton transport | response, % at 10 µM | 350,000 compounds, 0.37% hits | S. cerevisiae, pHLuorin cytosolic pH fluorescence | AID 504577; in the data active = response mostly above about 7.3%, no sharp cut-off; inactive = mostly below about 5.4%; note: actives read high
TbMetRS inhib = blocks T. brucei methionyl-tRNA synthetase activity | purified T. brucei MetRS, ATP depletion, Kinase-Glo luminescence | inhibition, % at 11.9 µM | 360,000 compounds, 0.4% hits | AID 624268;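 active = inhibition above a per-plate cutoff of the control wells' mean inhibition plus 3 SD, cut at about 5.5% in these data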;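 note: 0% = DMSO wells median and 100% = median of wells with control inhibitor compound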
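Assay system: T. brucei methionyl-tRNA synthetase, purified | Medium: HEPES buffer with MgCl2, KCl, DTT, spermine, BSA, pyrophosphatase | Compound: 11.9 µM single point | Incubation: 15 min enzyme-compound preincubation, 2 h reaction, 10 min detection, 25 °C | Measured by: Kinase-Glo luciferase luminescence reporting remaining unconsumed ATP | Measure: % inhibition normalized to control-well medians | Replication: Singlicate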
CHOP UPR activ = apoptotic UPR (CHOP) activation | CHO-CHOP luciferase reporter, luminescence; percent of tunicamycin response over DMSO baseline | activation, % at 10 µM | 330,000 compounds, 0.34% hits | AID 449763;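 active = at 10 µM dose, activation of 40% or more, normalized to positive control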;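 note: 100% = tunicamycin at 10 µg/mL and 0% = DMSO alone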
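Assay system: CHO-CHOP cells, stable luciferase reporter of PERK-eIF2a-CHOP signalling / Buffer or medium: F12 plus 10% serum / Compound dosing: one dose, 10 µM in 0.5% DMSO / Times: 6 h compound treatment, 37 °C / Technique: luciferase luminescence / Read-out: % reporter activation, DMSO baseline versus tunicamycin full activation / Benchmarks: tunicamycin and DMSO controls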
* hit, by the source's call; · = not tested or not shown.

SMILES	CHOP inhibitor	XBP1 UPR activ	V-ATPase pH	TbMetRS inhib	CHOP UPR activ
Cc1cc(C(=O)N/N=C/c2cc([N+](=O)[O-])ccc2O)c2ccccc2n1	71.4*	-0.8	1.9	-0.4	-0.6
O=C(c1ccccc1)c1c2c(cc3sc4ccccc4[n+]13)-c1cccc3cccc-2c13	82.4*	·	-0.9	0.0	·
O=C1C2ON(c3ccc(Cl)cc3)C(c3ccco3)C2C(=O)N1c1ccccc1 (stereo not drawn)	74.1*	-0.1	-0.2	0.3	0.3
COc1ccc(OCC(O)CNc2ccc(Br)cc2)cc1 (stereo not drawn)	85.5*	-0.1	0.2	-0.9	-0.3
CC/C(=N/Nc1ccc(Cl)cc1)c1cnnc(SC)n1	-12.6	-1.8	1.5	0.5	0.7
COc1cccc(-c2nc(CS(=O)(=O)CC(=O)Nc3cc(C)ccc3C)c(C)o2)c1	77.2*	-2.3	3.4	0.5	4.7
Cn1nc(-c2ccc(C(=O)Nc3cccnc3)cc2)c2ccccc2c1=O	19.9	1.8	1.0	0.0	0.0
COc1cc(/C=C(\C#N)c2ccccn2)ccc1OCC(=O)Nc1ccc(Br)cc1	70.1*	4.8	4.7	0.7	-0.6
COc1cc(/C=C/CNC[C@H]2O[C@@H](n3cnc4c(N)ncnc43)[C@H](O)[C@@H]2O)ccc1O	·	·	·	4.5	·
CSc1nc2c(c(-c3ccc(O)cc3)c1C#N)CCC2	85.8*	2.6	-1.0	0.3	-3.7
COc1ccc(CC(N)c2csc(Nc3nc(C)cnc3C)n2)cc1 (stereo not drawn)	·	·	·	0.0	·
C[C@@]12C(=O)OC(=O)[C@]1(C)C1CCC2O1	·	-0.6	0.4	-0.8	101.1*
Nc1c(C(=O)N/N=C/c2ccccc2Cl)oc2nc(-c3ccccc3)cc(-c3ccco3)c12	34.2	-3.2	-79.8	-0.2	-0.6
Cc1ccc(C(=O)Nc2ccc(S(=O)(=O)NC3=NCCCCC3)cc2)cc1S(=O)(=O)N1CCOCC1	·	-3.2	6.4	-0.6	1.1
Clc1cccc(-c2nnc(SCc3nc4ccccc4[nH]3)n2Cc2ccco2)c1	35.3	-0.8	1.1	1.3	0.1
CCOC(=O)C1CCCN(c2c(NCC3CCCN3CC)c(=O)c2=O)C1 (stereo not drawn)	1.6	0.2	-0.8	-1.1	-0.1
Cc1ccc(/C=N/Nc2ccc(C(=O)O)cc2)s1	75.2*	-6.5	-2.4	-0.2	-9.5
CCOc1nc(N2CCCCC2)nc(-n2cc(-c3ccccc3)nn2)n1	40.6	-2.6	0.9	1.1	0.3
C=CCNc1nc2cc(-c3ccc(C(=O)N4CCOCC4)cc3)sc2c(=O)n1C	·	·	·	-0.1	·
CC(C)(C)c1nc2sc3c(c2c(=O)o1)CCCC3	79.2*	0.8	3.6	-0.4	0.0
Cc1cc(C)n(CCOC(=O)c2sc3ccccc3c2Cl)n1	74.5*	0.7	-1.2	-1.2	1.8
Cc1nc(SCC(=O)NC2(C#N)CCCC2)n(CC(C)C)c1C	·	0.2	-1.7	-0.3	1.3
CCOC(=O)c1c(NC(=O)COC(=O)c2cc(OC)c(OC)cc2[N+](=O)[O-])sc(C)c1C	27.4	11.2	-0.6	0.2	8.8
CCCn1c(=S)[nH]c2cc(C(=O)N3CCN(c4ccccc4)CC3)ccc2c1=O	·	·	-0.1	0.8	·
CC(C)CC(NS(=O)(=O)c1cccc(C(=O)O)c1)C(=O)O (stereo not drawn)	-8.1	-2.6	3.3	-0.6	0.1
SMILES	CHOP inhibitor	XBP1 UPR activ	V-ATPase pH	TbMetRS inhib	CHOP UPR activ
O=[N+]([O-])c1ccc2cn(C3OC(CO)C(O)C3O)nc2c1 (stereo not drawn)	·	·	3.1	-0.3	·
Cc1ccc(C)c(-c2nnc(NC(=O)CCS(=O)(=O)c3ccc(F)cc3)o2)c1	·	-1.2	-5.3	-0.5	-1.6
CC(C)(C)c1ccc(CC(=O)N2CCC2(C)C(=O)NS(=O)(=O)c2ccccc2Cl)cc1 (stereo not drawn)	·	·	·	-0.1	·
Cc1nn(Cc2ccc(Cl)c(Cl)c2)c(C)c1NC(=O)c1cc(-c2ccco2)on1	86.5*	0.3	18.1	0.5	3.1
N#Cc1c(NCCCO)nc(-c2ccccc2)c2c1CCCC2	77.7*	1.8	4.1	0.1	-1.0
NC(=O)[C@H]1CC2(CC(c3cccc(NC(=O)COc4ccc(Cl)cc4)c3)=NO2)CN1C(=O)c1ccc(Cl)cc1 (stereo partly drawn)	95.2*	2.2	-1.4	-0.5	2.2
CCOC(=O)c1ccc(NC(=O)Cn2ncc(Cl)c(Cl)c2=O)cc1	107.9*	-8.7	-3.5	0.0	1.0
CCCCNc1nc(N)nc(-c2cc(Cl)ccc2O)n1	76.6*	-5.5	-5.1	0.0	2.0
CN(C)c1ccc(/C=C/c2cccc[n+]2[O-])cc1	-6.4	0.4	-1.7	-0.7	4.3
N#CC1=C(N)C(C#N)(C#N)C(c2cccnc2)C2CCCC=C12 (stereo not drawn)	-2.2	-1.2	·	·	-3.6
COc1ccc(NC(=O)CN2C(=O)NC3(CCCCCC3)C2=O)cc1Cl	·	-0.5	-0.6	-0.3	-0.3
CC(C)n1c(=O)nc(-c2ccccc2)c2cc3c(cc21)OCO3	·	·	3.9	0.2	·
CCc1ccc(-c2nnn(CCC(=O)OC)n2)cc1	75.4*	-2.7	3.9	-0.9	-6.7
COc1ccc(S(=O)(=O)N2CCCCC2)cc1NC(=O)CCNC(=O)c1ccco1	·	-3.6	-3.4	-0.1	0.5
O=C(Nc1c(C(=O)c2ccccc2)oc2ccccc12)c1cc(-c2ccccc2O)n[nH]1	89.7*	22.7	-4.2	-0.6	-0.6
Cn1c(=O)n(C)c2cc3[nH]cnc3cc21	·	-1.9	1.7	-0.8	-0.8
O=C(CNC(=O)c1cccc(Br)c1)N/N=C/c1cc(Br)cc(Br)c1O	90.6*	13.9	2.1	0.6	0.0
CS(=O)(=O)c1sc(C#N)c2c1C(=O)CC(c1ccccc1)C2 (stereo not drawn)	107.0*	-10.6	4.0	-0.2	-10.7
c1ccc(CN2CCN(c3ncnc4c3[nH]c3ccccc34)CC2)cc1	87.0*	-1.8	3.7	6.2*	-0.9
O=c1/c(=C/c2ccccn2)sc2n1CN(c1ccccc1)CN=2	8.7	-1.1	7.4	-0.1	2.2
Cc1cc2cc(C(c3nnnn3Cc3ccco3)N3CCc4ccccc43)c(=O)[nH]c2cc1C (stereo not drawn)	86.2*	-2.7	4.9	-0.9	0.1
COc1ccccc1CNC(=O)COC(=O)c1ccc(Cl)c(N)c1	0.9	-2.2	5.1	2.5	-1.6
O=C(O)C1OCC2(CO1)COC(C(=O)O)OC2 (stereo not drawn)	·	·	-3.2	-0.1	·
COc1ccc(NC(=O)N(C)[C@H]2C[C@H]3c4[nH]c5ccccc5c4CCN3C(=O)[C@H]2CO)cc1	·	·	0.1	0.4	·
Cc1cc2nc(C)n(CCCNC(=O)Nc3cccc4ccccc34)c2cc1C	75.3*	-1.4	-1.3	-0.4	3.6
COc1ccc(-c2c(C#N)c(N)nc3c2CCC3)cc1	1.9	0.3	-0.1	0.1	0.0
Brc1ccc(-c2cn3nc4c(nc3n2)CCCC4)cc1	96.0*	-5.3	-0.6	-0.3	-4.1
COc1ccccc1-c1nnc(NC(=O)C(C)C)s1	16.6	4.0	8.0*	0.2	1.0

Source: PubChem BioAssay (several laboratories)
